Calls of active or inactive are those of the source. The calls are words filed in the database; no cut-off is given here.
How the values were obtained:
[1] = tested on: Rattus norvegicus; assay: Inhibition of MetAP2 level in Sprague-Dawley rat liver assessed as free enzyme level at 0.3 mg/kg, iv by ELISA; type: functional, organism-based; design: dose 0.3 mg/kg
Summary of the method: (§1)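 Male Sprague-Dawley rats (200-225 g, n=3 per group) were dosed once IV at 0.3 mg/kg or PO at 0.3 or 3.0 mg/kg, in 11% HPCD in water. Blood, liver, lung, thymus and pooled non-mesenteric lymph nodes were taken at ~24 h and lysed or homogenized with NP-40. Free MetAP2 was measured by ELISA and expressed as % of vehicle.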

[2] = tested on: Rattus norvegicus; assay: Inhibition of MetAP2 level in Sprague-Dawley rat thymus assessed as free enzyme level at 0.3 mg/kg, po by ELISA; type: functional, organism-based; design: dose 0.3 mg/kg; summary of the method: as §1
[3] = tested on: Rattus norvegicus; assay: Inhibition of MetAP2 level in Sprague-Dawley rat lung assessed as free enzyme level at 0.3 mg/kg, po by ELISA; type: functional, organism-based; design: dose 0.3 mg/kg; summary of the method: as §1
[4] = tested on: Rattus norvegicus; assay: Inhibition of MetAP2 level in Sprague-Dawley rat thymus assessed as free enzyme level at 3 mg/kg, po by ELISA; type: functional, organism-based; design: dose 3 mg/kg; summary of the method: as §1
[5] = tested on: Liver microsome; assay: Retention time in rat liver microsomes treated with at 5 mM PPI-2458 by LC/MS analysis; type: ADME; details: 5000 µM
Summary of the method: (§2)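 Liver microsomes (pooled male/female) in 100 mM KPO4 pH 7.4 with PPI-2458 (5 mM stock), pre-incubated 5 min at 37°C, then 10 mM NADPH added; 20 min at 37°C with shaking. Time-zero and no-NADPH controls. Quenched with CH3CN; supernatant dried and redissolved in water. Analysed by LC-MS, ESI+ full scan 300–800 amu, C18 column, 10→50% B gradient.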

[6] = Retention time in mouse liver microsomes treated with at 5 mM PPI-2458 by LC/MS analysis; type: ADME; details: 5000 µM; summary of the method: as §2
[7] = tested on: Liver microsome; assay: Retention time in human liver microsomes treated with at 5 mM PPI-2458 by LC/MS analysis; type: ADME; details: 5000 µM; summary of the method: as §2
[8] = tested on: Rattus norvegicus; assay: Inhibition of MetAP2 level in Sprague-Dawley rat liver assessed as free enzyme level at 3 mg/kg, po by ELISA; type: functional, organism-based; design: dose 3 mg/kg; summary of the method: as §1
[9] = Retention time in monkey liver microsomes treated with at 5 mM PPI-2458 by LC/MS analysis; type: ADME, Macaca mulatta; details: rhesus monkey, 5000 µM; summary of the method: as §2
[10] = tested on: Liver microsome; assay: Retention time in dog liver microsomes treated with at 5 mM PPI-2458 by LC/MS analysis; type: ADME, Canis lupus familiaris; details: 5000 µM; summary of the method: as §2
[11] = biological target: Methionine aminopeptidase 2 (Homo sapiens) (UniProt P50579); assay: Inhibition of human MetAP2 assessed as remaining enzyme activity after 8 hrs; design: concentration or dose not given beside the values
Summary of the method: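 The hMetAP2 assay follows the fraction of active enzyme remaining during an 8 h incubation with inhibitor, relative to an enzyme-only control.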

[12] = tested on: Rattus norvegicus; assay: Inhibition of MetAP2 level in Sprague-Dawley rat lung assessed as free enzyme level at 3 mg/kg, po by ELISA; type: functional, organism-based; design: dose 3 mg/kg; summary of the method: as §1
[13] = tested on: Rattus norvegicus; assay: Inhibition of MetAP2 level in Sprague-Dawley rat lymph nodes assessed as free enzyme level at 0.3 mg/kg, iv by ELISA; type: functional, organism-based; design: dose 0.3 mg/kg; summary of the method: as §1
[14] = tested on: Rattus norvegicus; assay: Inhibition of MetAP2 level in Sprague-Dawley rat lung assessed as free enzyme level at 0.3 mg/kg, iv by ELISA; type: functional, organism-based; design: dose 0.3 mg/kg; summary of the method: as §1
[15] = tested on: Rattus norvegicus; assay: Inhibition of MetAP2 level in Sprague-Dawley rat whole blood assessed as free enzyme level at 0.3 mg/kg, po by ELISA; type: functional, organism-based; design: dose 0.3 mg/kg; summary of the method: as §1
[16] = tested on: Rattus norvegicus; assay: Inhibition of MetAP2 level in Sprague-Dawley rat thymus assessed as free enzyme level at 0.3 mg/kg, iv by ELISA; type: functional, organism-based; design: dose 0.3 mg/kg; summary of the method: as §1
[17] = tested on: Rattus norvegicus; assay: Inhibition of MetAP2 level in Sprague-Dawley rat whole blood assessed as free enzyme level at 0.3 mg/kg, iv by ELISA; type: functional, organism-based; design: dose 0.3 mg/kg; summary of the method: as §1
[18] = tested on: Rattus norvegicus; assay: Inhibition of MetAP2 level in Sprague-Dawley rat whole blood assessed as free enzyme level at 3 mg/kg, po by ELISA; type: functional, organism-based; design: dose 3 mg/kg; summary of the method: as §1
[19] = tested on: Rattus norvegicus; assay: Inhibition of MetAP2 level in Sprague-Dawley rat liver assessed as free enzyme level at 0.3 mg/kg, po by ELISA; type: functional, organism-based; design: dose 0.3 mg/kg; summary of the method: as §1
[20] = tested on: Rattus norvegicus; assay: Inhibition of MetAP2 level in Sprague-Dawley rat lymph nodes assessed as free enzyme level at 3 mg/kg, po by ELISA; type: functional, organism-based; design: dose 3 mg/kg; summary of the method: as §1
[21] = tested on: Rattus norvegicus; assay: Inhibition of MetAP2 level in Sprague-Dawley rat lymph nodes assessed as free enzyme level at 0.3 mg/kg, po by ELISA; type: functional, organism-based; design: dose 0.3 mg/kg; summary of the method: as §1
[22] = biological target: Methionine aminopeptidase 2 (Homo sapiens) (UniProt P50579); assay: Inhibition of human MetAP2 activity after end of experiment; design: scale not given: the % may be the effect or the level left

Methionine aminopeptidase 2 (Homo sapiens), sequence (P50579 2-478 limits assumed): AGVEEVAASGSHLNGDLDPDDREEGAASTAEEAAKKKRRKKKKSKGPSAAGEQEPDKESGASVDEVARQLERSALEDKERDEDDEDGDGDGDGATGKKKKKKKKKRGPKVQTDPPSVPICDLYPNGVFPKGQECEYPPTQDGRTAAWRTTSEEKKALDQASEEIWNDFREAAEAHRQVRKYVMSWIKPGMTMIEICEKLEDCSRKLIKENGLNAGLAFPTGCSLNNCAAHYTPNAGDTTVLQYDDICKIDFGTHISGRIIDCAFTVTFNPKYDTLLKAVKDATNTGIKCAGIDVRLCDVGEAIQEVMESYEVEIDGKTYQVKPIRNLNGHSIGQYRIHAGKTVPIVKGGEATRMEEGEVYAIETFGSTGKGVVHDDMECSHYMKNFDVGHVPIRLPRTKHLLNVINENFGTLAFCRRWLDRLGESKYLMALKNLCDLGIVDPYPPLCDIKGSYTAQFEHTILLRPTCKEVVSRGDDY

SMILES	Retention_time [5]	Retention_time [6]	Retention_time [7]	Retention_time [9]	Retention_time [10]	Activity [11]	inhibition [1]	inhibition [2]	inhibition [3]	inhibition [4]	inhibition [8]	inhibition [12]	inhibition [13]	inhibition [14]	inhibition [15]	inhibition [16]	inhibition [17]	inhibition [18]	inhibition [19]	inhibition [20]	other results
CO[C@@H]1[C@H](OC(=O)N[C@@H](C(N)=O)C(C)(C)O)CC[C@]2(CO2)[C@H]1[C@@]1(C)O[C@@H]1CC=C(C)C	26.7 min	26.7 min	26.7 min	26.7 min	26.7 min	1%	Active	Active	Active	Active	Active	Active	Active	Active	Active	Active	Active	Active	Active	Active	inhibition [21]: Active
CO[C@@H]1[C@H](OC(=O)N[C@@H](C(N)=O)C(C)C)CC[C@]2(CO2)[C@H]1[C@@]1(C)O[C@@H]1C/C=C(\C)CO	17.6 min	17.6 min	17.6 min	17.6 min	17.6 min	9%	Active	inactive	inactive	Active	Active	Active	Active	Active	inactive	Active	Active	Active	inactive	Active	Activity [22]: 90%; inhibition [21]: inactive
CO[C@@H]1[C@H](OC(=O)N[C@@H](C(N)=O)C(C)C)CC[C@]2(CO2)[C@H]1[C@@]1(C)O[C@@H]1C[C@@H]1OC1(C)C	20.1 min	20.1 min	20.1 min	20.1 min	20.1 min	58%	Active	inactive	inactive	Active	Active	Active	Active	Active	inactive	Active	Active	Active	inactive	Active	Activity [22]: 40%; inhibition [21]: inactive
CO[C@@H]1[C@H](OC(=O)N[C@@H](C(N)=O)C(C)C)CC[C@]2(CO2)[C@H]1[C@@]1(C)O[C@@H]1CCC(C)(C)O	–	–	–	–	–	90%	–	–	–	–	–	–	–	–	–	–	–	–	–	–	–

More lines, main results first:

Retention_time [5]	Retention_time [6]	Retention_time [7]	Retention_time [9]	Retention_time [10]	Activity [11]	SMILES	inhibition [1]	inhibition [2]	inhibition [3]	inhibition [4]	inhibition [8]	inhibition [12]	inhibition [13]	inhibition [14]	inhibition [15]	inhibition [16]	inhibition [17]	inhibition [18]	inhibition [19]	inhibition [20]	other results
–	–	–	–	–	6%	CO[C@@H]1[C@H](OC(=O)N[C@@H](C(N)=O)C(C)(C)O)CC[C@]2(CO2)[C@H]1[C@@]1(C)O[C@@H]1C[C@H]1OC1(C)C	–	–	–	–	–	–	–	–	–	–	–	–	–	–	–
20.8 min	20.8 min	20.8 min	20.8 min	20.8 min	10%	CO[C@@H]1[C@H](OC(=O)N[C@@H](C(N)=O)C(C)C)CC[C@]2(CO2)[C@H]1[C@@]1(C)O[C@@H]1C[C@H]1OC1(C)C	Active	inactive	inactive	Active	Active	Active	Active	Active	inactive	Active	Active	Active	inactive	Active	Activity [22]: 90%; inhibition [21]: inactive
–	–	–	–	–	39%	CO[C@@H]1[C@H](OC(=O)N[C@@H](C(N)=O)C(C)(C)O)CC[C@]2(CO2)[C@H]1[C@@]1(C)O[C@@H]1C[C@@H]1OC1(C)C	–	–	–	–	–	–	–	–	–	–	–	–	–	–	–

— ChEMBL document CHEMBL3526018, “Metabolites of PPI-2458, a selective, irreversible inhibitor of methionine aminopeptidase-2: structure determination and in vivo activity” (Drug Metab Dispos, 2013)
